Data from ChEMBL document CHEMBL4052814, “GNE-781, A Highly Advanced Potent and Selective Bromodomain Inhibitor of Cyclic Adenosine Monophosphate Response Element Binding Protein, Binding Protein (CBP)” (J Med Chem, 2017).
Active and inactive are the calls of the source. The rule behind the calls is not given here.

Tests used:
Cytochrome P450 3A4 = Cytochrome P450 3A4 (Homo sapiens, UniProt P08684); experiment: Inhibition of CYP3A4 (unknown origin); format: ADME
Mus musculus [1] = experiment: In vivo inhibition of CBP in human MOLM16 cells xenografted in C.B-17 SCID beige mouse assessed as suppression of MYC transcript levels at 10 mg/kg administered via oral gavage […] measured 2 hrs post last dose by real time-PCR method relative to control; format: functional
In short: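 MOLM-16 subcutaneous xenografts in SCID beige mice received single oral doses of 3–30 mg/kg (n=3/group). Tumors were taken at time points from 2 to 24 h. MYC transcript was measured in tumor RNA by one-step TaqMan qRT-PCR with ACTB as housekeeping gene. Results are given relative to vehicle-treated animals by the comparative Ct method.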

Mus musculus [2] = experiment: In vivo inhibition of CBP in human MOLM16 cells xenografted in C.B-17 SCID beige mouse assessed as MYC transcript levels at 3 mg/kg administered via oral gavage as bid for 21 days measured 16 hrs post last dose by real time-PCR method; format: functional; design: scale not given: the % may be the effect or the level left
[3] = Antitumor activity against human MOLM16 cells xenografted in C.B-17 SCID beige mouse assessed as tumor growth inhibition at 30 mg/kg administered via oral gavage as bid for 21 days relative to control; format: functional; conditions: read-out: TGI
In short: (§1)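 Female C.B-17 SCID.bg mice received 5 million MOLM-16 cells s.c. in HBSS/Matrigel in the right flank. Dosing began at 130–300 mm3: oral gavage BID for 21 days in 0.5% methylcellulose, 0.2% Tween 80, n=10/group. Caliper volumes taken; %TGI computed from the area under the mixed-model spline-fitted curve per day versus vehicle.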

[4] = Cytotoxicity against induced-Treg cells differentiated from human PBMC derived naive CD4-positive T cells assessed as effect on cell viability at 0.001 to 2 uM measured after 4 days by […] dye-based flow cytometry; conditions: 96 h
In short: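 Naïve CD4+ T cells from healthy-donor PBMC were differentiated to iTregs with anti-CD3, anti-CD28, rIL-2 (10 ng/ml) and rTGFβ in RPMI-1640 with 10% FCS. Compound was tested from 2 µM in 2-fold dilutions, with DMSO as control. Cells were harvested on day 4 and viability was scored by flow cytometry with a fixable viability dye.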

Mus musculus [5] = experiment: In vivo inhibition of CBP in human MOLM16 cells xenografted in C.B-17 SCID beige mouse assessed as suppression of MYC transcript levels at 3 mg/kg administered via oral gavage as bid for 21 days measured 2 to 8 hrs post last dose by real time-PCR method; format: functional, organism-based
[6] = Antitumor activity against human MOLM16 cells xenografted in C.B-17 SCID beige mouse assessed as tumor growth inhibition at 10 mg/kg administered via oral gavage as bid for 21 days relative to control; format: functional; conditions: read-out: TGI; in short: as §1
[7] = Antitumor activity against human MOLM16 cells xenografted in C.B-17 SCID beige mouse assessed as tumor growth inhibition at 3 mg/kg administered via oral gavage as bid for 21 days relative to control; format: functional; conditions: read-out: TGI; in short: as §1
Cytochrome P450 2C19 = Cytochrome P450 2C19 (Homo sapiens, UniProt P33261); experiment: Inhibition of CYP2C19 (unknown origin); format: ADME
Homo sapiens = species: Homo sapiens; experiment: Selectivity ratio of IC50 for human recombinant His-tagged BRD4 bromodomain-1 to IC50 for human recombinant His-tagged P300
Cytochrome P450 2C9 = Cytochrome P450 2C9 (Homo sapiens, UniProt P11712); experiment: Inhibition of CYP2C9 (unknown origin); format: ADME
[8] = Drug uptake in tumor of C.B-17 SCID beige mouse xenografted with human MOLM16 cells at 3 to 30 mg/kg administered via oral gavage […] measured 2 to 24 hrs post last dose by LC-MS/MS method; format: ADME, organism-based, Neoplasm; conditions: in vivo
In short: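 In MOLM-16 xenograft mice given single oral doses of 3–30 mg/kg, plasma and tumor were sampled from 2 to 24 h. Tumor was homogenized in 4 volumes of water. Both matrices were extracted with acetonitrile with labetalol as internal standard and measured by LC-MS/MS. Levels were corrected for plasma protein and tissue binding to give unbound concentrations.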

[9] = target: T1, Bromodomain-containing protein 4 (Homo sapiens, UniProt O60885); experiment: Displacement of biotinylated histone H3K14 peptide ligand from human recombinant His-tagged BRD4 bromodomain-2 measured after 10 mins by TR-FRET assay
[10] = target: T1, Bromodomain-containing protein 4; experiment: Displacement of biotinylated histone H3K14 peptide ligand from human recombinant His-tagged BRD4 bromodomain-1 measured after 10 mins by TR-FRET assay
CREB-binding protein = CREB-binding protein (Homo sapiens, UniProt Q92793); experiment: Inhibition of CBP in human MV-4-11 cells assessed as decrease in MYC expression incubated for 4 hrs measured by luminescence method; format: cell-based
CREB-binding protein, sequence (Q92793 whole entry): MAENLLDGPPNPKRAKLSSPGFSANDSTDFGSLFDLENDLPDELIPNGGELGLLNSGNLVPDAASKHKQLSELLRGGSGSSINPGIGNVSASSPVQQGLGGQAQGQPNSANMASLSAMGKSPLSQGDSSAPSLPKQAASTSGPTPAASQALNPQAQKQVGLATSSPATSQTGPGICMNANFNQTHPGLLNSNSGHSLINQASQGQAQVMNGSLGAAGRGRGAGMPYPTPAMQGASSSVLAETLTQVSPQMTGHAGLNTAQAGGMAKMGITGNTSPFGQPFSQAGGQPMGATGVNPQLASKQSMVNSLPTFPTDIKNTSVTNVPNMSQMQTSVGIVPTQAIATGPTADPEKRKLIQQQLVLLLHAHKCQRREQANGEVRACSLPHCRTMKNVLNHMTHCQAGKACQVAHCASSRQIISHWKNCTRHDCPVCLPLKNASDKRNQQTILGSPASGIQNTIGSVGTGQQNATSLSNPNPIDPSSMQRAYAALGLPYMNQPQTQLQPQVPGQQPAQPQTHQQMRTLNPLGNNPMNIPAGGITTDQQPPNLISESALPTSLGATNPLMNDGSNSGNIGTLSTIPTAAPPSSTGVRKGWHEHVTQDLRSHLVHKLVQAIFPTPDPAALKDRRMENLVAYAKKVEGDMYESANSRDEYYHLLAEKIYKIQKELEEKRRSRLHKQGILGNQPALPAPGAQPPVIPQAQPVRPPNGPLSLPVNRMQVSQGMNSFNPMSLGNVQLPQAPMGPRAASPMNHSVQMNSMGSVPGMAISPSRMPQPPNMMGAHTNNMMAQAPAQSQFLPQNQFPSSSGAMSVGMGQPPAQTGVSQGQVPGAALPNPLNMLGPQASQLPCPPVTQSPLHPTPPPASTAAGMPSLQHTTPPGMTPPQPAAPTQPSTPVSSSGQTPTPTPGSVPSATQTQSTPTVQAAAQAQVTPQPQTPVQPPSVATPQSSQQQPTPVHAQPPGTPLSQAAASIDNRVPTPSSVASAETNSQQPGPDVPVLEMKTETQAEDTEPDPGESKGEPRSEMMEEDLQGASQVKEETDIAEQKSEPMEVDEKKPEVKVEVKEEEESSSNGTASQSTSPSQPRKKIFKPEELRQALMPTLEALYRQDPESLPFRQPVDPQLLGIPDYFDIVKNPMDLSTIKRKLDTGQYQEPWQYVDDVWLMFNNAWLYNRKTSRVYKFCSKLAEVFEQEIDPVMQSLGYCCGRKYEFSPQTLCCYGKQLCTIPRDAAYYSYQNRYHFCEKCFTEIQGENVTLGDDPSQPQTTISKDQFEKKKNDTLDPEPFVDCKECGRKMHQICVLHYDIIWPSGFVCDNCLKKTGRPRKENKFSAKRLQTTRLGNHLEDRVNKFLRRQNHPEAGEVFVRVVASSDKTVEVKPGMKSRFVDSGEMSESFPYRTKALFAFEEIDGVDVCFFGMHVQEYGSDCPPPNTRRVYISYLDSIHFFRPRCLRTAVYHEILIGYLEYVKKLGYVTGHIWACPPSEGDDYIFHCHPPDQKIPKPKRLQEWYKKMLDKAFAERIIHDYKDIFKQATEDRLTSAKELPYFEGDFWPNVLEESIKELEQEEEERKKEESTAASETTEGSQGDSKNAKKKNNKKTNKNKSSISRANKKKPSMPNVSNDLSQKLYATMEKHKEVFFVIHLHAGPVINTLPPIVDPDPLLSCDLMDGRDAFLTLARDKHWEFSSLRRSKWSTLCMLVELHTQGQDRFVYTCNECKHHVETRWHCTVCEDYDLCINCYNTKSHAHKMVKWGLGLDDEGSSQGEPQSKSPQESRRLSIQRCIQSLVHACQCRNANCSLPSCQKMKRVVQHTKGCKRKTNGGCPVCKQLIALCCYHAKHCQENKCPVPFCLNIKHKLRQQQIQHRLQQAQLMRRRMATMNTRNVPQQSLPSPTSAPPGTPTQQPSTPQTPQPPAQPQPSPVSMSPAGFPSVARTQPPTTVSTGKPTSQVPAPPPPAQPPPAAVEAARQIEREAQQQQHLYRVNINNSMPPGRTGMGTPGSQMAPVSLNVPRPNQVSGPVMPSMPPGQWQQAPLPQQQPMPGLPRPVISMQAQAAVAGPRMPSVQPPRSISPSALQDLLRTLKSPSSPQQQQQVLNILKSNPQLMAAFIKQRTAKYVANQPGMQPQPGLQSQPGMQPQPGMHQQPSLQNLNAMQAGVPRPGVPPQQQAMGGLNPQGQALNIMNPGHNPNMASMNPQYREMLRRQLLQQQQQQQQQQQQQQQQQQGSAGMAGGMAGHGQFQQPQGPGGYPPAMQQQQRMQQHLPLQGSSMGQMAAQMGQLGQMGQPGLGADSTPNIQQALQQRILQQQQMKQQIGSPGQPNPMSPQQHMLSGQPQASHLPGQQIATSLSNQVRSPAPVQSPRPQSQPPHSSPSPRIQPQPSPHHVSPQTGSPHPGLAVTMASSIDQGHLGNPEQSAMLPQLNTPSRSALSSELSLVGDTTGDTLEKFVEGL

Cytochrome P450 2C19, sequence (P33261 whole entry): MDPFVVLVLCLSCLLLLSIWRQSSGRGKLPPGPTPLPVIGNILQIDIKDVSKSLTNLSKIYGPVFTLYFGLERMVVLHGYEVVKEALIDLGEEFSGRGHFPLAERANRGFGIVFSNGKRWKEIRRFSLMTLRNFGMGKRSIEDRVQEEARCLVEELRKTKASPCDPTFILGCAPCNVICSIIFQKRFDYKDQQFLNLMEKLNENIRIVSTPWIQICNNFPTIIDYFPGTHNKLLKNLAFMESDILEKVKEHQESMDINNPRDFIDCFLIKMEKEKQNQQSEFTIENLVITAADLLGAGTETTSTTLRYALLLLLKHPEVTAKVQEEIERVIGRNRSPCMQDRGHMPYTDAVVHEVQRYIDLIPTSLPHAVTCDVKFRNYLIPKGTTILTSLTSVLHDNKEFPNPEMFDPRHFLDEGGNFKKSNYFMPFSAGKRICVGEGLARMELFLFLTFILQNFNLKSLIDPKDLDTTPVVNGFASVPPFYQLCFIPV
Cytochrome P450 3A4, sequence (P08684 whole entry): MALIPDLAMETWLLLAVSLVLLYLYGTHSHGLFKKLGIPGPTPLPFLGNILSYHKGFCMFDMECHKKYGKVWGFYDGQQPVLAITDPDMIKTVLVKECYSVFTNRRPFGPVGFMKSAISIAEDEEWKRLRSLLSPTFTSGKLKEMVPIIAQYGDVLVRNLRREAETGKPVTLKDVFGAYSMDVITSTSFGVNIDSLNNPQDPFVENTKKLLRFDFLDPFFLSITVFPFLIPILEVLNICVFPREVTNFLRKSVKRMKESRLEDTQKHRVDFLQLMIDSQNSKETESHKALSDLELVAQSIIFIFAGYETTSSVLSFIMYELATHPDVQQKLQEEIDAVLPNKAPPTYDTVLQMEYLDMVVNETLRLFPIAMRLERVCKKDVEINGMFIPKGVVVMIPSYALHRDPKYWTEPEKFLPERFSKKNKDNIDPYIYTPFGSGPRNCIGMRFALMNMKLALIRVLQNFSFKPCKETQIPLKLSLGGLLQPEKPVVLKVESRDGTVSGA
Cytochrome P450 2C9, sequence (P11712 whole entry): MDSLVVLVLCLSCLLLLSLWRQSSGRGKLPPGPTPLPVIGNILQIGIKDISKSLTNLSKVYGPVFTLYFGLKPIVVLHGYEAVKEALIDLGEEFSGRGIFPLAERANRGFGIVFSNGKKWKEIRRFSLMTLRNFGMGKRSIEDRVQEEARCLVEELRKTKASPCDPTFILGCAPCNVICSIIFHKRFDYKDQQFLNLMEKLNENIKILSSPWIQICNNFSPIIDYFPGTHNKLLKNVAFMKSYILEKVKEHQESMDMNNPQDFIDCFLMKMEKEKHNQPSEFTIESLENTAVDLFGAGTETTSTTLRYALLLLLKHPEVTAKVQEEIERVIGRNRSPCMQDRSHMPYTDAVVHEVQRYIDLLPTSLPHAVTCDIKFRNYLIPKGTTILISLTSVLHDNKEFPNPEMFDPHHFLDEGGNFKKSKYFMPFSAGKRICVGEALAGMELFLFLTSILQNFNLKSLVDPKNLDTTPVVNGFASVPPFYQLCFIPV

| IC50 (Cytochrome P450 3A4) [µM] | IC50 (Cytochrome P450 2C19) [µM] | Ratio IC50 (Homo sapiens) | IC50 (Cytochrome P450 2C9) [µM] | Drug uptake [8] | IC50 [9] [µM] | IC50 [10] [µM] | EC50 (CREB-binding protein) [µM] | SMILES | Imax (Mus musculus [1]) [%] | Activity (Mus musculus [2]) [%] | inhibition in vivo at 30 mg/kg [3] [%] | Activity [4] | inhibition (Mus musculus [5]) | inhibition in vivo at 10 mg/kg [6] [%] | inhibition in vivo at 3 mg/kg [7] [%] |
| --- | --- | --- | --- | --- | --- | --- | --- | --- | --- | --- | --- | --- | --- | --- | --- |
| > 10 | > 10 | 4250 | > 10 | Active |  |  |  | CNC(=O)N1CCc2c(c(N3CCCc4cc(-c5cnn(C)c5)c(C(F)F)cc43)nn2C2CCOCC2)C1 | 87 | 150 | 89 | Non-Toxic | Active | 71 | 73 |
|  |  |  |  |  | > 20 | 4.2 | 0.014 | CC(=O)N1CCc2c(c(N3CCCc4cc(-c5cnn(C)c5)c(C(F)F)cc43)nn2C2CCOCC2)C1 |  |  |  |  |  |  |  |
